Assay results from different studies.
Protocols differ between the studies behind these lines.
ABL1 F317L non-phosphorylated: Tyrosine-protein kinase ABL1, non-phosphorylated (ABL1, Homo sapiens, UniProt P00519, F317L)
ABL1 Q252H phosphorylated: Tyrosine-protein kinase ABL1, phosphorylated (ABL1, Homo sapiens, UniProt P00519, Q252H)
ABL1 F317I phosphorylated: Tyrosine-protein kinase ABL1, phosphorylated (ABL1, Homo sapiens, UniProt P00519, F317I)
ABL1 E255K: Tyrosine-protein kinase ABL1 (ABL1, Homo sapiens, UniProt P00519, E255K)
ABL1 phosphorylated: Tyrosine-protein kinase ABL1, phosphorylated (ABL1, Homo sapiens, UniProt P00519)
ABL1: Tyrosine-protein kinase ABL1 (ABL1, Homo sapiens, UniProt P00519)
ABL1 T315I: Tyrosine-protein kinase ABL1 (ABL1, Homo sapiens, UniProt P00519, T315I)
ABL1 F317I non-phosphorylated: Tyrosine-protein kinase ABL1, non-phosphorylated (ABL1, Homo sapiens, UniProt P00519, F317I)
ABL1 H396P: Tyrosine-protein kinase ABL1 (ABL1, Homo sapiens, UniProt P00519, H396P)
ABL1 F317L phosphorylated: Tyrosine-protein kinase ABL1, phosphorylated (ABL1, Homo sapiens, UniProt P00519, F317L)

Compound | target | test | conditions | endpoint | result
CN(C)C(=O)Cn1cc(-c2nc(C3(c4ccc(-c5cnc(N)nc5)cc4)CC3)no2)cn1 | ABL1 F317L non-phosphorylated | cell-free assay, competition with immobilised ligand | 1 µM | remaining binding | 55%
COc1ncc2cc3ccccc3nc2c1C#N | Tyrosine-protein kinase ABL1, phosphorylated (ABL1, Homo sapiens, UniProt P00519, E255K) | cell-free assay, competition with immobilised ligand | 5 µM | remaining binding | 100%
C[C@H]1CCN(c2nccc(-c3cnn4ncccc34)n2)C1 | Tyrosine-protein kinase ABL1, non-phosphorylated (ABL1, Homo sapiens, UniProt P00519) | binding | 1 µM | remaining binding | 86%
Cc1c(NC(=O)c2cc(C(N)=O)nc3cc(F)ccc23)c(C(F)(F)F)nn1Cc1ccc(C(C)(C)C)cc1 | Tyrosine-protein kinase ABL1, phosphorylated (ABL1, Homo sapiens, UniProt P00519, T315I) | cell-free assay, competition with immobilised ligand | 1 µM | remaining binding | 85%
O=C(NCCCN1CCOCC1)c1ccc(Nc2nccc(-c3cc4ccccc4s3)n2)cc1 | ABL1 Q252H phosphorylated | binding, competition with immobilised ligand | 1 µM | remaining binding | 58%
Cc1cc(NC(=O)c2cccc3cc(-c4cccc5[nH]nc(N)c45)ccc23)ccc1F | Tyrosine-protein kinase ABL1 (ABL1, Homo sapiens, UniProt P00519, M351T) | enzyme activity, inhibitor | 0.1 µM | activity vs control | 89%
c1cncc(-c2cccc(Nc3nccc(NC4CCCCC4)n3)c2)c1 | ABL1 F317I phosphorylated | binding, competition with immobilised ligand | 10 µM | remaining binding | 100%
C[C@@H](c1ccc(-n2cnc3c(N)ncnc32)cc1)N1CCc2nn(C)c(Cc3ccccc3)c2C1=O | ABL1 F317L non-phosphorylated | binding, competition with immobilised ligand | 0.1 µM | remaining binding | 16%
O=S(=O)(NC1CCC(c2cc(F)ccc2F)(S(=O)(=O)c2ccc(Cl)cc2)CC1)C(F)(F)F (stereo not shown) | Tyrosine-protein kinase ABL1, non-phosphorylated (ABL1, Homo sapiens, UniProt P00519, H396P) | cell-free assay, competition with immobilised ligand | 1 µM | remaining binding | 100%
COc1cc2ncnc(Nc3ccc(Oc4ccccc4)cc3C)c2cc1OC | ABL1 E255K | enzyme activity, inhibitor | 1 µM | inhibition | 5%
O=C(NCC1CCOCC1)c1n[nH]cc1NC(=O)c1c(F)cccc1F | ABL1 phosphorylated | binding, competition with immobilised ligand | 1 µM | remaining binding | 85%
COc1cc2c(N3CCN(C(=O)Nc4ccc(OC(C)C)cc4)CC3)ncnc2cc1OCCCN1CCCCC1 | ABL1 | cell-free assay | 0.5 µM | remaining signal | 104%
Cc1ccc(C(=O)NCc2ccsc2)cc1C#Cc1cn(C(C)C)c2ncnc(N)c12 | ABL1 T315I | enzyme activity, inhibitor | 1 µM | activity vs control | 6%
c1nc2c(Nc3ccc4c(c3)OCCO4)nc(Nc3ccc4c(c3)OCCO4)nc2[nH]1 | ABL1 phosphorylated | binding, competition with immobilised ligand | 10 µM | binding vs control | 1.2%
O=C(c1ccc(Nc2ncc(Cl)c(-c3cc4ccccc4s3)n2)cc1)N1CCC(N2CCCC2)CC1 | ABL1 F317I non-phosphorylated | binding, competition with immobilised ligand | 1 µM | remaining binding | 74%
N[C@@H]1CCN(c2nccc(-c3cnn4ncccc34)n2)C1 | Tyrosine-protein kinase ABL1 (ABL1, Homo sapiens, UniProt P00519, F317L) | binding | 1 µM | remaining binding | 100%
CCN1CCN(Cc2ccc(C(=O)Nc3ccc(C)c(Oc4ccc5c(c4)CC(=O)N5)c3)cc2C(F)(F)F)CC1 | ABL1 Q252H phosphorylated | binding, competition with immobilised ligand | 1 µM | remaining binding | 49%

Compound | target | test | conditions | endpoint | result
CO[C@@H](C)c1c(Nc2ccc([C@H](N(C)C(=O)C3CCS(=O)(=O)CC3)C(F)(F)F)cc2)cnc2cc(Cl)nn12 | ABL1 F317I phosphorylated | binding | 1 µM | remaining binding | 100%
COc1cc(-c2cc(-c3ccc(N4CCNCC4)cc3)cnc2N)cc(OC)c1OC | ABL1 E255K | enzyme activity, inhibitor | 0.1 µM | inhibition | 74%
CNC(=O)c1cc2c(Oc3ccc(NC(=O)C4(C(=O)Nc5ccc(F)cc5)CC4)cc3)ccnc2cc1OC | ABL1 H396P | enzyme activity, inhibitor, radiometric | 1 µM | inhibition | 75%
Cc1cnc(NC2CCOCC2)nc1-n1cnc(C(=O)NC(CN)c2cc(F)cc(Cl)c2)c1 (stereo not shown) | ABL1 H396P | enzyme activity, inhibitor, radiometric | 1 µM | remaining activity | 108%
COc1cnc(Nc2cccc(S(N)(=O)=O)c2)nc1N1CCN(c2ccccc2)C(=O)C1 | ABL1 F317I phosphorylated | binding, competition with immobilised ligand | 1 µM | remaining binding | 96%
Cc1cc(C)c(-n2ccn3nc(-c4cccnc4)cc23)cc1NC(=O)c1cc(C#N)cc(S(F)(F)(F)(F)F)c1 | ABL1 F317L phosphorylated | cell-free assay, competition with immobilised ligand | 0.1 µM | remaining binding | 63.3%
O=C(c1ccc(Nc2ncc(Cl)c(-c3ccc(Cl)s3)n2)cc1)N1CCC(N2CCCC2)CC1 | ABL1 F317I non-phosphorylated | binding, competition with immobilised ligand | 1 µM | remaining binding | 97%
Nc1ncnc2occ(-c3ccc(NC(=O)Nc4cc(C(F)(F)F)ccc4F)cc3)c12 | ABL1 phosphorylated | cell-free assay, inhibitor | 20 µM | remaining signal | 0.1%
C[C@@H]1CCN(C(=O)CC#N)C[C@@H]1N(C)c1ncnc2[nH]ccc12 | ABL1 | cell-free assay, inhibitor | 0.5 µM | remaining signal | 101%
O=C(N1CCS(=O)(=O)CC1)N1C[C@H](c2ccc(OC(F)(F)F)cc2)C[C@H](c2nc(C3CC3)no2)C1 | Tyrosine-protein kinase ABL1, non-phosphorylated (ABL1, Homo sapiens, UniProt P00519, T315I) | cell-free assay, competition with immobilised ligand | 1 µM | remaining binding | 92%
O=C1Nc2ccc(Cl)cc2C1=Cc1cc(Cl)c(O)c(Cl)c1 | ABL1 | cell-free assay | 0.5 µM | remaining signal | 84%
CN(CCCC(F)(F)F)c1nccc(-c2cnn3ncccc23)n1 | ABL1 E255K | binding | 1 µM | remaining binding | 98%
Cc1cnc(Nc2ccc(C(=O)N3CCC(N4CCCC4)CC3)cc2)nc1-c1cc2ccccc2s1 | ABL1 F317L phosphorylated | binding, competition with immobilised ligand | 1 µM | remaining binding | 21%
Nc1cnc(N2CCc3cc(S(=O)(=O)Nc4c(F)cc(Cl)cc4F)cc(N4CCCC4=O)c32)nc1 | ABL1 Q252H phosphorylated | cell-free assay, competition with immobilised ligand | 1 µM | remaining binding | 98%
COc1cc2ncnc(Nc3ccc(Oc4ccccc4)c(C)c3C)c2cc1OC | ABL1 E255K | enzyme activity, inhibitor | 1 µM | inhibition | 5%
O=C(Nc1cnc(Oc2ccc(F)cc2)nc1)N1CCc2ncccc2[C@@H]1c1ccc(F)cc1 | ABL1 phosphorylated | cell-free assay, competition with immobilised ligand | 1 µM | remaining binding | 94%
CCCOc1ccc(OC)c(F)c1C(=O)c1ccc(C(=O)N[C@@H]2CNC[C@H]2NC(=O)c2ccc3[nH]ncc3c2)cc1 | ABL1 T315I | enzyme activity, inhibitor | 10 µM | remaining activity | 85%
